Rows were chosen to be rich in hits. Some 2.5% of all compounds tested hit in one or more screens of this group.
E-sel inducer – E-selectin induction in HUVECs, primary screen, imaging, HUVEC, immunofluorescence imaging, single point. normalized: neutral wells 0, TNF-alpha wells 100. activation, % at 7.58 µM. 260,000 tested, 0.37% active;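 active = mean E-selectin-positive cell signal at least 10% of the positive control, reached in at least 60% of replicates, without over 20% cell loss; inconclusive = no rule given, readout overlaps actives, possibly toxicity-flagged; inactive = the rest, including those meeting only one limit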
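System: HUVEC / Compound: single concentration / Signal: immunofluorescence imaging / Read-out: percent E-selectin-positive cells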
miR-122 sensor – miR-122 Renilla sensor signal increase in Huh7, primary screen, miR-122 inhibitor project, cell-based, single point, plate reader; Huh7 miR-122 Renilla luciferase sensor, 48 h; neutral wells = 0, positive control = 100; activation (reporter increase), % at 12.5 µM; 340,000 tested, 0.3% active;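 active = mean replicate activation score at least 90 and every replicate individually at or above 90; inconclusive = only one of the two criteria met; inactive = neither criterion met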;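 note: higher luciferase means less miR-122 activity so hits act as miR-122 inhibitors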
FGF22 binding – binders of human FGF22 protein, primary screen, FGF22 synaptogenesis inhibitor project, biophysical, thermal shift, single point. recombinant FGF22 thermal shift, SYPRO orange fluorescence; percent of sucrose octasulfate shift, DMSO zero. activity (Tm shift, normalised), % at 9.99 µM. 340,000 tested, 1.5% active. AID 651658, 2012;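 active = mean Tm shift, scaled 0 neutral to 100 positive control, at about 1.3% or above, every replicate too, limit read from the data; inconclusive = no clear call, values can overlap the other calls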
S100A4 MyoIIA – inhibitors of S100A4-myosin IIA peptide binding, primary screen, biochemical, fluorescence polarization, TAMRA-MyoIIA peptide; Protein S100-A4 (Homo sapiens), P26447; inhibition, % at 10.7 µM; 360,000 tested, 0.14% active;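 active = mean inhibition of at least 70% across replicates, with every replicate also reaching that level; inconclusive = mean inhibition reaches 70% but some replicates fall short; inactive = mean inhibition below 70%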
Target sequence (P26447 whole entry, looked up): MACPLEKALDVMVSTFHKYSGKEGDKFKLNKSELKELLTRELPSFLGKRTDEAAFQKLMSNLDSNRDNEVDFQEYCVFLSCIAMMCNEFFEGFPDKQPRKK
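Assay system: human S100A4 monomer with TAMRA-labelled myosin IIA peptide / Buffer or medium: Calcium-containing HEPES buffer, pH 7.2 / Reagent: TAMRA-labelled myosin IIA heavy-chain peptide probe, 5 nM / Compound: one dose per compound / Timing: polarization read 5 min after assay mix addition, stable 5–60 min / Benchmarks: neutral control DMSO, positive control TFP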
SIRT5 inh – SIRT5 desuccinylase inhibitors, primary screen, biochemical, fluorescence imaging, single point, set 5. NAD-dependent protein deacylase sirtuin-5, mitochondrial (Homo sapiens), Q9NXA8. AID 652115, 2013. 330,000 tested, 1.1% active. inhibition, % at 15 µM. Purified SirT5, succinyl-peptide AMC, trypsin-coupled fluorescence; in the data active = inhibition above about 15%; inconclusive = no clear call, values can overlap the other calls
Target sequence (Q9NXA8 whole entry, looked up): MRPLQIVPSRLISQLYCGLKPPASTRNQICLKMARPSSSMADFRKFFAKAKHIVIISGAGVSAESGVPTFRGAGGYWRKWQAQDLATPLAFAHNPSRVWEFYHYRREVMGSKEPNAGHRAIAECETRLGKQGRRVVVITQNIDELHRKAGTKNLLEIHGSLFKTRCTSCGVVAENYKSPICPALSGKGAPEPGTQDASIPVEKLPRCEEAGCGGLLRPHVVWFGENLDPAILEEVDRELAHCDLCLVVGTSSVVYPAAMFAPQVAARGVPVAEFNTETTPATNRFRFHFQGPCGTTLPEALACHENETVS
Of the large screens only hits and unclear results are named; the others gave an inactive call; ! = repeats disagree.

COc1cc(-c2nc(C)c(C(C)=O)n2O)ccc1OCC(=O)Nc1ccc(F)cc1	none
COc1cccc(C(=O)Nc2ccc3[nH]ncc3c2)c1	none (no result: E-sel inducer)
COc1cccc(S(=O)(=O)N2CC[C@@H]3[C@@H](CO)Nc4ccc(-c5ccc(C#N)cc5)cc4[C@@H]32)c1	none (no result: S100A4 MyoIIA, SIRT5 inh)
CN(C(=O)CSc1n[nH]c(N)n1)C1CCCCC1	none (no result: E-sel inducer, miR-122 sensor)
COc1cccc(-c2c(-c3cc(OC)cc(OC)c3)n(C)c3ccc(-c4ccc(OC)nc4)cc23)c1	FGF22 binding 44
Cc1ccc(C)c(-n2c(SCC(=O)N3CCC(C(=O)O)CC3)nnc2-c2cccc(Cl)c2)c1	FGF22 binding 44 (no result: E-sel inducer, miR-122 sensor)
COc1ccc(NS(=O)(=O)c2cc(NC(=O)c3ccc(=O)[nH]c3)ccc2N2CCCC2)cc1	miR-122 sensor 155
C[C@@H]1CN([C@@H](C)CO)C(=O)Cc2cc(NC(=O)Nc3ccc4c(c3)OCO4)ccc2O[C@H]1CN(C)C(=O)NC1CCCCC1	none
Cc1onc(C(=O)NN)c1C(=O)Nc1ncc(C(F)(F)F)cc1Cl	FGF22 binding 43 (no result: E-sel inducer)
CCCNC(=O)N1CC2(CN(S(=O)(=O)c3cccc(OC)c3)C2)c2c(n(C)c3cc(OC)ccc23)[C@H]1CO	none (no result: miR-122 sensor, FGF22 binding, S100A4 MyoIIA, SIRT5 inh)
COc1ccccc1-c1ccc2c(c1)O[C@@H](CN(C)S(=O)(=O)c1ccccc1)[C@H](C)CN([C@@H](C)CO)S2(=O)=O	SIRT5 inh 19.5
O=C(c1ccccc1)c1ccc[nH]1	FGF22 binding 43.0 (no result: SIRT5 inh)
C/C(=N\NC(=O)c1ccc2c(c1)OCO2)c1ccc2c(c1)OCO2	none (no result: E-sel inducer)
COc1ccccc1-c1ccc2c(c1)O[C@@H](CN(C)S(=O)(=O)c1ccccc1)[C@H](C)CN([C@H](C)CO)S2(=O)=O	SIRT5 inh 19.0
COc1ccc(C(=O)NCC(=O)OCc2ccc(F)cc2)cc1	none (no result: E-sel inducer, miR-122 sensor)
Cn1nnnc1SCC(=O)Nc1ncc(C(F)(F)F)cc1Cl	FGF22 binding 43 (no result: SIRT5 inh)
Cc1noc(C)c1S(=O)(=O)N(C)C[C@@H]1Oc2ccc(NC(=O)Cn3cnnn3)cc2C(=O)N([C@@H](C)CO)C[C@@H]1C	SIRT5 inh 23
CCC(CO)NCC#Cc1ccccc1 (centres undefined)	FGF22 binding 44 (no result: E-sel inducer, miR-122 sensor)
COC(=O)C[C@@H]1CC[C@H]2[C@H](COc3ccc(NC(=O)Nc4ccc(C#N)cc4)cc3C(=O)N2C)O1	none
Cc1ccccc1OS(=O)(=O)c1cn(C)c(=O)n(C)c1=O	FGF22 binding 43.3 (no result: E-sel inducer, miR-122 sensor)
NC(N)=Nc1nc(-c2ccccc2)c2ccccc2n1	none (no result: E-sel inducer)
CC(C)CC#Cc1ccc2c(c1)O[C@@H](CN(C)C(=O)c1cccc(F)c1)[C@@H](C)CN([C@@H](C)CO)S2(=O)=O	none
O=S(=O)(c1ccccc1)c1nc(-c2ccccc2)oc1N1CCOCC1	FGF22 binding 43.2 (no result: miR-122 sensor)
C[C@@H]1CN([C@@H](C)CO)C(=O)c2cc(-c3cccc(C#N)c3)cnc2O[C@H]1CN(C)Cc1cccnc1	none
CCOC(=O)c1c(NC(=O)CNCCO)sc(C)c1C	none (no result: E-sel inducer, FGF22 binding, S100A4 MyoIIA, SIRT5 inh)
C[C@@H]1CN([C@H](C)CO)C(=O)c2cc(NC(=O)Cc3cn(C)c4ccccc34)ccc2O[C@@H]1CN(C)C	none
C[C@H](CO)N1C[C@H](C)[C@@H](CN(C)Cc2ccc(Oc3ccccc3)cc2)Oc2c(NC(=O)c3ccc(-c4nccs4)cc3)cccc2C1=O	SIRT5 inh 16
COc1ccc(S(=O)(=O)N(C)C[C@H]2Oc3ccc(NC(=O)Nc4ccc5c(c4)OCO5)cc3CC(=O)N([C@H](C)CO)C[C@@H]2C)cc1	E-sel inducer 428.6
O=C(O)c1ccc(C2SCC(=O)N2Cc2ccco2)cc1 (centres undefined)	FGF22 binding 1.5
Cc1cc(C)n2nc(SCC(=O)N(Cc3ccccc3)C3CCS(=O)(=O)C3)nc2n1 (centres undefined)	FGF22 binding 43 (no result: E-sel inducer)
O=C(CCN1C(=O)S/C(=C/c2ccccc2)C1=O)Nc1ccc(C(=O)O)c(O)c1	none (no result: E-sel inducer, FGF22 binding)

Compound activity as filed in PubChem.
